Experimental findings from ChEMBL document CHEMBL3526118, “Combination of GSH trapping and time-dependent inhibition assays as a predictive method of drugs generating highly reactive metabolites” (Drug Metab Dispos, 2011) are described below.

Each structure is given as a SMILES string.

Data set [1] concerns the target T1, CYP2C8 (Homo sapiens, UniProt P10632).
T1 sequence (P10632 whole entry): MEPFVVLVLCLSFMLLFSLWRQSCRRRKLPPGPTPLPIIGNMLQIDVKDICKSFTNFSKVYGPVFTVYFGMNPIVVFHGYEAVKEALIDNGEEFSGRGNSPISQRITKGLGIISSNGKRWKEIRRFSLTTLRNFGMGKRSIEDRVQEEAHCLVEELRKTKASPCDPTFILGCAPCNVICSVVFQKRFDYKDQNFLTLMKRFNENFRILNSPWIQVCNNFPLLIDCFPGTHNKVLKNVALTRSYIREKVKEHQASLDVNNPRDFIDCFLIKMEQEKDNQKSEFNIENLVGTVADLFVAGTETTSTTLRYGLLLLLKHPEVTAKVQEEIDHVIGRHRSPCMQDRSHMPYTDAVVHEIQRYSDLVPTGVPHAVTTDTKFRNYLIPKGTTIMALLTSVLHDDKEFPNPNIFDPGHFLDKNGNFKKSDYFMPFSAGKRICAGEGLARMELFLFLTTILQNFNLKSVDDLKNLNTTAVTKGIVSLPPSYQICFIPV
In words: in vitro.

The test system of data set [2] is Liver microsome. Nature of the data set: Metabolic activation in human liver microsomes assessed as [3H]GSH adduct formation rate measured per mg of protein at 100 uM by [3H]GSH trapping assay. Background: Liver microsomes are a subcellular fraction often used to study metabolism.
Data set [3] has as its target T2, CYP2C9 (Homo sapiens, UniProt P11712). Nature of the data set: in vitro.
In data set [4] the test system is Liver microsome. Conditions: human, microsomes, 100 µM.
For another data set, the target named is T3, CYP1A2 (Homo sapiens, UniProt P05177).
T3 sequence (P05177 whole entry): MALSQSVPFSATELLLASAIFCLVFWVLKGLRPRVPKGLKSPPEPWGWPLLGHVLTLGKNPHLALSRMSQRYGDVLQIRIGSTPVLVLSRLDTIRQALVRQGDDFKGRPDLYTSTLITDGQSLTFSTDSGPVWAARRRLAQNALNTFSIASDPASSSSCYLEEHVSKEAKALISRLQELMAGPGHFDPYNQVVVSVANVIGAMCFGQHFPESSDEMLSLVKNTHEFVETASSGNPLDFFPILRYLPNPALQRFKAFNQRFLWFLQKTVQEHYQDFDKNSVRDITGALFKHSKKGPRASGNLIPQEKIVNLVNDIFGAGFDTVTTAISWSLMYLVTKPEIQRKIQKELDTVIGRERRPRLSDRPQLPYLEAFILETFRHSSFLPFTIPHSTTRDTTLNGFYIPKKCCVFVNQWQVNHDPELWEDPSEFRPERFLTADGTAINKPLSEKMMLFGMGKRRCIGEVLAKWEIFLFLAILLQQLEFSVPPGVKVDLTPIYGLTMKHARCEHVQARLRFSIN
In words: in vitro.

Data set [5] has as its target T4, CYP2B6 (Homo sapiens, UniProt P20813).
T4 sequence (P20813 whole entry): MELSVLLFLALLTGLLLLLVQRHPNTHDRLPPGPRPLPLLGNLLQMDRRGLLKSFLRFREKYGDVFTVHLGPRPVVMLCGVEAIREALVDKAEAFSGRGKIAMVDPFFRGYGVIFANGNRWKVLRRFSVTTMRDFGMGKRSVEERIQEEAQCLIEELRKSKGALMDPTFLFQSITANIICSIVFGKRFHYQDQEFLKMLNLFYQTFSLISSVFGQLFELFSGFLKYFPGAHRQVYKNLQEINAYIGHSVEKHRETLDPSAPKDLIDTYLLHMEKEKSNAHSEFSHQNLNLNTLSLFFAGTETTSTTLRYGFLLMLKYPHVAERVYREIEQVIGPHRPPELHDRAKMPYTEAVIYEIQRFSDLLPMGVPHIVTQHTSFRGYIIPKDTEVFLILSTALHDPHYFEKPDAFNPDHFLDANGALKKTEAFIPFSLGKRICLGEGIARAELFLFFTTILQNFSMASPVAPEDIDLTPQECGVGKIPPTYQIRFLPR
Nature of the data set: Time dependent inhibition of CYP2B6 (unknown origin) at 0.3 uM by LC/MS system. It counts as ADME. In short, it runs like this:
(§1)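 CYP2B6 in human liver microsomes (1.0 mg/mL in preincubation), 0.1 M sodium phosphate, NADPH-generating system. Preincubation 0 or 30 min, then ten-fold dilution into incubation solution containing 50 μM bupropion (final) for 10 min. Activity is expressed as percent of the matched no-inhibitor control. % inactivation = 100 × [1 − control(30 min)/control(0 min)]; threshold 10%.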

Data set [6] has as its target T5, CYP2D6 (Homo sapiens, UniProt P10635). In words: in vitro.
The nature of data set [7]: Intrinsic clearance for reactive metabolites formation assessed as summation of [3H]GSH adduct formation rate-based reactive metabolites formation and cytochrome P450 (unknown origin) inactivation rate-based reactive metabolites formation. The settings on record: human.
Data set [8] has as its system Liver microsome. In words: Covalent binding in human liver microsomes measured per mg of protein using radiolabelled compound at 10 uM after 1 hr incubation by liquid scintillation counting.
In data set [9] the target is T6, CYP2C19 (Homo sapiens, UniProt P33261). In words: in vitro. The settings on record: microsomes.
Data set [10] in a line: Intrinsic clearance for reactive metabolites formation per mg of protein based on cytochrome P450 (unknown origin) inactivation rate by TDI assay. Conditions: human.
The target in data set [11] is T6, CYP2C19. Nature of the data set: in vitro. The settings on record: human liver microsomes.
Data set [12] addresses T4, CYP2B6. In words: Time dependent inhibition of CYP2B6 (unknown origin) at 30 uM by LC/MS system. The format is ADME. A digest of the protocol:
as §1

The target of data set [13] is T7, CYP3A4 (Homo sapiens, UniProt P08684). Nature of the data set: Time dependent inhibition of CYP3A4 (unknown origin) at 50 uM by LC/MS system. It counts as ADME. In short, it runs like this:
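CYP3A4: human liver microsomes at 0.5 mg/mL in preincubation, 0.1 M sodium phosphate, NADPH-generating system, 0 or 30 min. Ten-fold dilution into incubation with 2.5 μM midazolam (final), 10 min. Each value is relative to the matched control without inhibitor. % enzyme inactivation = 100 × [1 − %control(30 min)/%control(0 min)]; 10% threshold.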

The target in data set [14] is T1, CYP2C8. Nature of the data set: Time dependent inhibition of CYP2C8 (unknown origin) at 10 uM by LC/MS system. It counts as ADME. In short, it runs like this: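 CYP2C8 in human liver microsomes (1.0 mg/mL in preincubation), 0.1 M sodium phosphate, NADPH-generating system. Preincubation 0 or 30 min, then ten-fold dilution into incubation with 10 μM paclitaxel (final) for 10 min.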

Data set [15] concerns the target T2, CYP2C9. Nature of the data set: Time dependent inhibition of CYP2C9 (unknown origin) at 30 uM by LC/MS system. The format is ADME. In short, it runs like this:
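Human liver microsomes at 1.0 mg/mL were preincubated 0 or 30 min with compound and NADPH-generating system in 0.1 M sodium phosphate, then diluted ten-fold into incubation containing 200 μM tolbutamide (final) for 10 min to probe CYP2C9. Percent of matched no-inhibitor control was determined at each time. Inactivation = 100 × [1 − ratio of 30-min to 0-min values]; 10% threshold.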

In data set [16] the target is T6, CYP2C19. Nature of the data set: Time dependent inhibition of CYP2C19 in human liver microsomes at 30 uM by LC/MS system. The format is ADME. A digest of the protocol:
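Human liver microsomes at 2.0 mg/mL in preincubation, 0.1 M sodium phosphate, NADPH-generating system; 0- or 30-min preincubation with inhibitor, then tenfold dilution into incubation containing 50 μM (S)-mephenytoin for 10 min; LC separation. Percent inactivation = 100×[1 − %control(30 min)/%control(0 min)] versus inhibitor-free controls; >10% counted positive. Concentration reduced from 100 μM for strong reversible inhibitors.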

Data set [17] has as its target T7, CYP3A4. Nature of the data set: in vitro.
Data set [18] concerns the target T5, CYP2D6. In words: Time dependent inhibition of CYP2D6 (unknown origin) at 10 uM by LC/MS system. It counts as ADME. A digest of the protocol: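 CYP2D6 activity was measured with 30 μM dextromethorphan (final) after 0 or 30 min preincubation of compound with human liver microsomes (1.0 mg/mL) and NADPH-generating system in 0.1 M sodium phosphate. A ten-fold dilution was followed by a 10-min incubation. % inactivation = 100 × [1 − %control(30 min)/%control(0 min)]; threshold 10%.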

Data set [19] has as its target T4, CYP2B6. Nature of the data set: in vitro.
Data set [20] deals with T4, CYP2B6. In words: in vitro. The source holds these as a separate data set.

T6 sequence (P33261 whole entry): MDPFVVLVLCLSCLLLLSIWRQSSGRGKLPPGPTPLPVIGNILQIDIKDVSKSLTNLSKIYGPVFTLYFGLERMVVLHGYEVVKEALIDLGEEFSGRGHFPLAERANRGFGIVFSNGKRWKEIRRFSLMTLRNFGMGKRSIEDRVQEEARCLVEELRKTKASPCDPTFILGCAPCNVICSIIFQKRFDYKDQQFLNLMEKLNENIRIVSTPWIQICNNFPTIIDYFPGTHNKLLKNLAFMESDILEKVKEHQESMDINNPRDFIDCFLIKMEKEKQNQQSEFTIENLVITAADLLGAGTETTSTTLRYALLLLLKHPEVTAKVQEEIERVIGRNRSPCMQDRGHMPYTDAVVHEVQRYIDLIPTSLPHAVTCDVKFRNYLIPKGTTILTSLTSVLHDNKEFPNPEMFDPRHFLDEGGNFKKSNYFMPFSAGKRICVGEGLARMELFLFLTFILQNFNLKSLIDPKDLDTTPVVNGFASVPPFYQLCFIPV
T2 sequence (P11712 whole entry): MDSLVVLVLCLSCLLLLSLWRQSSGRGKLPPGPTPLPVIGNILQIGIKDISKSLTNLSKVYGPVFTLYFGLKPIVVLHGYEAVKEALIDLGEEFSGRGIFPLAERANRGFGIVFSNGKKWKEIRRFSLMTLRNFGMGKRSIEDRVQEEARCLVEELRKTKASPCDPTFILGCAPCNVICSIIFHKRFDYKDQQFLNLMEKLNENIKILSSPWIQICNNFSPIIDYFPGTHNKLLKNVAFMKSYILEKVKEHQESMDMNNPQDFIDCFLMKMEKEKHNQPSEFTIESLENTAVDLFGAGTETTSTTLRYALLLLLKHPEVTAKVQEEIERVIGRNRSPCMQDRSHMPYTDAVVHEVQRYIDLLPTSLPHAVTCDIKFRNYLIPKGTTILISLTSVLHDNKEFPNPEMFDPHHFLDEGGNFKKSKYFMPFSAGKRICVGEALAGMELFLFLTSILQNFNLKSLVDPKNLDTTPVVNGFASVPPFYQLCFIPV
T5 sequence (P10635 whole entry): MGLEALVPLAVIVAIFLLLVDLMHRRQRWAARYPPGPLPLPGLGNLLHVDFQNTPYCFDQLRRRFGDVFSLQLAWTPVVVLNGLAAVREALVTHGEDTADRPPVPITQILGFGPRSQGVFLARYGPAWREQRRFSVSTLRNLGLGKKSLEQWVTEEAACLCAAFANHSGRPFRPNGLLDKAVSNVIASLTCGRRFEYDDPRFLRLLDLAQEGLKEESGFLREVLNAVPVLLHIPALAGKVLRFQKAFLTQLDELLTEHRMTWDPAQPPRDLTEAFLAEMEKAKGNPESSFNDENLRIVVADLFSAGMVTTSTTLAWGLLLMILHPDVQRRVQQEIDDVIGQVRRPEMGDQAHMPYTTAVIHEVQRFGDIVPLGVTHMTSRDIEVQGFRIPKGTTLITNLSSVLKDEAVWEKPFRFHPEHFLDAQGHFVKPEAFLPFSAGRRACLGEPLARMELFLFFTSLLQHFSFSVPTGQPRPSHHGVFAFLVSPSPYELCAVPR
T7 sequence (P08684 whole entry): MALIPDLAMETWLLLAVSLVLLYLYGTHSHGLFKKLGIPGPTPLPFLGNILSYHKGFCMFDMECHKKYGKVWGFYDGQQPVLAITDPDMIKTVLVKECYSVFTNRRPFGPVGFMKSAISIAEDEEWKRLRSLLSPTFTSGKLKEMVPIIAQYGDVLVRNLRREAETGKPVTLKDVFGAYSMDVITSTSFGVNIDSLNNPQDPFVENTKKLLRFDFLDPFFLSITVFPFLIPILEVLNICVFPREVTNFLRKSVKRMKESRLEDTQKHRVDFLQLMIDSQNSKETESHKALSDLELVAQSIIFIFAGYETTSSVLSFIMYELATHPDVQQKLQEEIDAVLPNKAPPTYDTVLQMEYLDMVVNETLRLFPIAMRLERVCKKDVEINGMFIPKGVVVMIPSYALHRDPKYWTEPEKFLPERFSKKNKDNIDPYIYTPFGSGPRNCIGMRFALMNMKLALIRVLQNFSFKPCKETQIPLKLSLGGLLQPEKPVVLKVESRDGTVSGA

One may read the inhibition as the relative decrease from the control value, in per cent. As to `COC(=O)[C@H](c1ccccc1Cl)N1CCc2sccc2C1` [CLOPIDOGREL], the inhibition at 100 µM against CYP2C8 [1] is less than 10%; at CYP2C9 [3] it was less than 10%; on CYP1A2, less than 10%; against CYP2D6 [6] it was less than 10%; against CYP2C19 [9] it was 10%. Also, the Drug metabolism in the data set with Liver microsome [2] turned out to be 23.6 pmol/min. In the data set with Liver microsome [4], this molecule had a CLH of 0.236 µL/min/mg. This molecule also showed an inhibition at 0.3 µM against CYP2B6 [5] of 44%. Moreover, the results for the clearance in data set [7] and in [10] were 1.08 µL/min/mg and 0.848 µL/min/mg, respectively. The same molecule displayed a PB with Liver microsome [8] of 417.4 pmol.
`C#C[C@]1(O)CC[C@H]2[C@@H]3CCc4cc(O)ccc4[C@H]3CC[C@@]21C` [ETHINYL ESTRADIOL]: the inhibition at 10 µM against CYP2C19 [11] and at CYP2C8 [14] was less than 10% throughout. Also, the figures for the inhibition at 30 µM on CYP2B6 [12] and at CYP2C9 [15] were less than 10% and 27%, respectively. In addition, on CYP3A4 [13], at 50 µM the inhibition was 65%. In addition, the Drug metabolism with Liver microsome [2] turned out to be 34 pmol/min. The same molecule showed a CLH in the data set with Liver microsome [4] of 0.34 µL/min/mg. Besides, the inhibition at 100 µM was 18% against CYP1A2 and less than 10% against CYP2D6 [6]. For the same molecule, the clearance in data set [7] was determined as 0.427 µL/min/mg; in [10] it was 0.087 µL/min/mg. Moreover, in the data set on Liver microsome [8], the PB stood at 937.5 pmol.
As to `CNCCC(Oc1ccc(C(F)(F)F)cc1)c1ccccc1` (stereo not given) [FLUOXETINE], the inhibition at 100 µM against CYP2C8 [1] was less than 10%; at CYP2C9 [3] it was less than 10%; on CYP1A2 it was 12%; at CYP3A4 [17], less than 10%; against CYP2B6 [19], less than 10%. In addition, the Drug metabolism result in the data set with Liver microsome [2] is “metabolite_not_detected”. The clearance in [7] and in [10] was 0.008 µL/min/mg throughout. Also, 30 µM produced 36% inhibition on CYP2C19 [16]. Besides, the inhibition at 10 µM against CYP2D6 [18] was less than 10%. Besides, the PB in the data set on Liver microsome [8] is recorded as 15 pmol.
Turning to `Clc1ccccc1CN1CCc2sccc2C1` [TICLOPIDINE], the inhibition at 100 µM against CYP2C8 [1] was less than 10%; on CYP2C9 [3], less than 10%; at CYP1A2, 36%; against CYP3A4 [17] it was 26%. In addition, the inhibition at 0.1 µM against CYP2B6 [20] worked out at 35%. Further, the inhibition at 10 µM at CYP2D6 [18] is less than 10%.
